Sampled rows, rich in hits. Any-hit rate of the full collection: about 3.7%.
KCNK3 inh: human KCNK3 channel inhibition, primary screen. B-score at 10 µM. AID 602410. 0.84% of 340,000 active. CHO-KCNK3 thallium flux, FluxOR fluorescence; hits give low values;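 active means B-score under library mean minus 4 SD, starting fluorescence ratio at most library mean plus 5 SD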;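 further: more negative B-score means stronger inhibition of thallium flux through KCNK3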
KCNK9 block: human KCNK9 channel inhibition | HEK293 KCNK9, FluxOR thallium flux fluorescence; hits give low values | B-score at 10 µM | 1.2% of 310,000 active | AID 488922;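 active means ratio B-score over 3 SD below the library mean, with starting fluorescence within 5 SD of its mean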;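 further: negative B-score means less thallium flux so channel inhibition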
KCNQ1 act: potentiators or activators of human KCNQ1 potassium channel; B-score at 10 µM; CHO-K1 KCNQ1, thallium flux FluxOR fluorescence; hits give high values; P51787; 0.35% of 310,000 active;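 active means fluorescence ratio B-score, a plate-corrected score, at least three library SD, with initial intensity B-score within 5 SD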
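System: Stable KCNQ1 CHO-K1 line | Incubation: 90 min dye loading and 20 min compound exposure, both at room temperature | Measure: Ratio B score | Medium: Assay buffer for compound exposure, DMSO matched across wells | Compound dosing: Single-concentration screen | Probe or stimulus: K+/Tl+ depolarizing stimulus | Measured by: Kinetic FluxOR fluorescence, 10 s baseline plus 110 s post-stimulus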
hERG rescue: hERG (human) protection from proarrhythmic block | Q12809 | CHO-hERG, FluxOR thallium flux, dofetilide IC70 present | activation (rescue from dofetilide block), less the hit threshold, % at 10 µM | 0.51% of 310,000 active;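 active means activation above the mean of controls blocked by dofetilide plus 5 SD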;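 further: thallium influx through hERG after potassium depolarization seen as dye fluorescence rise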
KCNQ1 block: human KCNQ1 channel inhibition; P51787; CHO-K1 KCNQ1, FluxOR thallium flux fluorescence; hits give high values; B-score at 10 µM; 1.3% of 310,000 active; AID 2642;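 active means compounds whose thallium flux B-score, printed positive for inhibition, exceeds three library SD while starting fluorescence stays within three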;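 further: channel opened by potassium depolarization with thallium stimulus after 20 min compound exposure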
Kir21 block: inhibitors of mouse Kir2.1 inward-rectifier potassium channel; P35561; HEK293-Kir2.1, FluxOR thallium flux fluorescence; hits give low values; B-score at 10 µM; 0.85% of 310,000 active; AID 1672;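 active means fluorescence ratio B-score at or below minus 3 SD of library scores, with starting-brightness B-score within 2 SD, cut at about -4.2 in these data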;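 further: channel flux triggered by added potassium and thallium sulfate stimulus; B-score of peak minus minimum fluorescence over baseline after thallium stimulus; more negative B-score means stronger Kir2.1 block with less thallium influx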
Target sequence (P35561 whole entry, looked up): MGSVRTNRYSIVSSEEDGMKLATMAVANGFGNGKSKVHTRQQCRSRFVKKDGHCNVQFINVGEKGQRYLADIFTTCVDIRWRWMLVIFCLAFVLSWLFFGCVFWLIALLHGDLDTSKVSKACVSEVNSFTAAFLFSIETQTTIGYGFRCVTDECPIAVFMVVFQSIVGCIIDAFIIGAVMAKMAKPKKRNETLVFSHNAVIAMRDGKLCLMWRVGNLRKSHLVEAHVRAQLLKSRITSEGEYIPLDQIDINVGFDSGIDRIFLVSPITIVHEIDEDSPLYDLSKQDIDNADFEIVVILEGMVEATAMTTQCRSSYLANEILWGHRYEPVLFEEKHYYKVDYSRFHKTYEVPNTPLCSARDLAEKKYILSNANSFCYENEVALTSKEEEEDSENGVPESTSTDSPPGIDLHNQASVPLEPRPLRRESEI
* hit, by the source's call; i = inactive; . = not tested or not shown.

SMILES | KCNK3 inh | KCNK9 block | KCNQ1 act | hERG rescue | KCNQ1 block | Kir21 block
CCCc1ccc(-c2ccc(C(=O)O)cc2)nc1 | i | i | i | 5.9* | i | 1.94
CCN(CC)c1ccc(CNc2nc3ccccc3n2CCN2CCCCC2)cc1 | i | i | i | -18.4 | 7* | -1.44
CCc1ccccc1NC(=S)NCCSc1ccc(Cl)cc1 | i | i | i | -15.8 | i | 0.45
CCN(CC)S(=O)(=O)c1ccc(C)c(N=C=S)c1 | i | i | i | -1.9 | i | -0.04
O=C(/C=C/c1ccccc1)CC(O)(c1ccccc1)C(F)(F)F (stereo unspecified) | i | i | i | -9.7 | i | -6.29*
Cc1nn(-c2ccccc2)nc1C(=O)NNC(=O)c1cccc2ccccc12 | i | i | 15* | -12.3 | i | 0.62
CSc1nnc(C)c(/C=C/Nc2ccc(F)cc2F)n1 | i | i | i | -6.1 | i | -0.89
COc1cccc(CC(=O)OC(C)C(=O)Nc2ncc(Cl)cc2Cl)c1 (stereo unspecified) | i | i | i | -10.7 | i | -4.46*
C/C(=N/NC(=O)c1cc(O)c(O)c(O)c1)c1ccc([N+](=O)[O-])cc1 | i | i | i | -2.2 | i | 0.77
Cc1ccc(C(C)C)c(OCCCCN2CCNCC2)c1 | i | i | i | -8.3 | i | -6.13*
CCCn1c(C)cc(/C=C(\C#N)C(=O)OCC(=O)N(CC)c2c(N)n(Cc3ccccc3)c(=O)[nH]c2=O)c1C | i | . | . | . | . | .
CC/C(C)=N/NC(=O)c1[nH]c2ccc(C)cc2c1-c1ccccc1 | i | i | i | 5.5* | i | -0.87
CN1CCCc2cc3c(C(F)(F)F)cc(=O)oc3nc21 | i | i | i | -23.1 | 11* | -7.13
CNC(=O)NCC12CC3CC(CC(C3)C1)C2 | i | i | i | 5.1* | i | -1.85
NC1=NC(c2ccc(F)cc2)n2c(nc3ccccc32)N1 (stereo unspecified) | i | i | i | -7.6 | i | -1.57
C=CCNC(=O)COC(=O)c1c2c(nc3ccccc13)CCC2 | i | i | i | -10.6 | i | -1.52
Clc1cccc(CN2CCc3c([nH]c4ccccc34)C2)c1 | i | i | i | -9.6 | i | -2.75
C#CCNC(=O)C1=C[C@@H](c2ccc(Br)cc2)C[C@@H](OCc2ccc(CO)cc2)O1 | i | i | i | -11.1 | i | -0.36
CCOc1ccc(CCNC(=O)C2(c3ccccc3)CC2)cc1OCC | i | i | i | -6.0 | i | -4.52*
CCCCC(=Nc1ccccc1OC)C1=C(O)CC(c2ccccc2)CC1=O (stereo unspecified) | i | i | i | -11.8 | 7* | -1.52
Oc1c(N=Nc2ccccn2)ccc2ccccc12 | i | i | 29* | 24.6* | i | -0.01
COc1ccc(C(C(=O)NC(C)(C)C)N(C(=O)CCC(=O)Nc2cc(C)on2)c2cccc(F)c2)cc1 (stereo unspecified) | i | i | 24* | 7.1* | i | 0.08
CN1CCC(=C(c2ccccc2)c2ccc(Br)cc2)CC1 | i | i | i | -17.7 | i | -8.6*
COc1ccc(C(=O)CC(=O)C(=O)Nc2ccc(Cl)cc2)cc1 | i | i | i | 12.9* | i | -0.34
COC(=O)c1ccc(NC(=S)NC2CCCCC2)cc1 | i | i | i | -20.7 | i | -0.08
SMILES | KCNK3 inh | KCNK9 block | KCNQ1 act | hERG rescue | KCNQ1 block | Kir21 block
Cc1ccc(C(=O)NC(=S)NNC(=O)c2ccccc2O)cc1 | i | i | i | -11.5 | i | -0.33
CN(C)c1ccc(NC(=O)Nc2cccc(Cl)c2)cc1 | i | i | i | -12.4 | i | -2.78
CCCn1c(=O)c(C(=O)NCCc2ccc(Cl)cc2)c(O)c2ccccc21 | i | i | i | -7.2 | 7* | -0.39
COc1ccc(C(=O)C/C(=C\C(=O)c2ccc(C)cc2)c2ccccc2)cc1 | i | i | i | -13.5 | 6* | -1.47
NC(N)=N/N=C/c1ccc(Cl)c(Cl)c1 | i | i | i | -3.6 | i | -5.01*
O=C(OCN1C(=O)c2ccccc2C1=O)c1cccc(S(=O)(=O)N2CCOCC2)c1 | i | i | i | -8.8 | i | -0.25
Cc1cc(C)cc(NC(=O)CN2C(=O)COc3ccc(S(=O)(=O)N4CCCC4)cc32)c1 | i | i | i | -5.4 | i | 0.86
O=C(Cc1cccs1)Nc1ccc(F)cc1 | i | i | i | -1.8 | i | 0.05
COc1ccc(OC)c(-c2cc(C(=O)N3CCc4ccccc4C3)no2)c1 | i | i | i | -9.6 | 6* | 1.63
COc1ccc(Cl)cc1NC(=O)CSc1nnc(-c2ccco2)o1 | i | i | i | -6.2 | i | -0.25
COc1cc(/C=N/NC(=O)Cn2nc([N+](=O)[O-])cc2C)cc(Br)c1OCc1ccccc1 | -9.87* | i | i | -7.5 | i | -2.33
CCC(C(=O)Nc1cc(Cl)ccc1OC)c1ccccc1 (stereo unspecified) | i | -7.32* | i | -5.2 | i | -1.75
Cn1ncc2c(N3CCC(Cc4ccccc4)CC3)ncnc21 | i | i | i | -13.1 | i | 0.61
O=C(Nc1ccc(S(=O)(=O)N2CCOCC2)cc1)c1ccc(Cl)c([N+](=O)[O-])c1 | i | . | . | . | . | .
CCCC1CCC(c2ccc(C(N)=O)cc2)CC1 (stereo unspecified) | i | i | i | -2.3 | i | 0.51
COc1ccc(CNCC(O)COc2ccc(C(C)(C)c3ccccc3)cc2)cc1 (stereo unspecified) | i | i | i | -27.0 | i | -5.7*
OCC[C@@H]1C[C@@H](O)[C@H](O)[C@]2(CCc3ccccc3O2)O1 | i | i | i | -7.0 | i | 0.03
S=c1nc(-c2ccc(Br)cc2)[nH]c2ccccc12 | i | i | 111* | 31.5* | i | 1.23
c1ccc(-n2cnnc2SCc2cn3ccsc3n2)cc1 | i | i | i | -7.5 | i | -0.09
CCN(C(=O)COC(=O)c1cc([N+](=O)[O-])ccc1N1CCOCC1)C1CCCCC1 | i | i | i | -2.5 | i | 0.03
CCOC(=O)c1c(N2C(=O)Nc3ccccc3N2O)n[nH]c1-c1cccc(Cl)c1 | i | i | 36* | 10.6* | i | 0.11
COc1cccc(C2(O)CCN(C(=O)C3CCC3)CC2)c1 | i | i | i | 4.8* | i | 0.02
COC(=O)[C@]1(C)N[C@H](CN(C)S(=O)(=O)c2ccc(C)cc2)[C@@H]2C(=O)N(Cc3ccccc3)C(=O)[C@@H]21 | i | . | . | . | . | .
CN(C)CCCNC(=S)NCC(c1ccc(Cl)cc1Cl)c1c[nH]c2ccccc12 (stereo unspecified) | i | i | i | -14.3 | i | -6.52*
CC(C)(C)c1ccc(OCCCC(=O)NNC(=O)c2ccccc2O)cc1 | i | i | i | -28.0 | 8* | -0.01
COc1ccccc1COC(=O)c1cccc(S(=O)(=O)N2CCCC2)c1 | -9.56* | . | . | . | . | .

Compound activity as filed in PubChem.
